Laboratory results reported in the M2OR odorant receptor database.

Experiments:
Details in all cases: stereoisomer not certain
OR51I2 (Homo sapiens) = target: T1, OR51I2 (Homo sapiens) (UniProt Q9H344)
T1 sequence (whole entry): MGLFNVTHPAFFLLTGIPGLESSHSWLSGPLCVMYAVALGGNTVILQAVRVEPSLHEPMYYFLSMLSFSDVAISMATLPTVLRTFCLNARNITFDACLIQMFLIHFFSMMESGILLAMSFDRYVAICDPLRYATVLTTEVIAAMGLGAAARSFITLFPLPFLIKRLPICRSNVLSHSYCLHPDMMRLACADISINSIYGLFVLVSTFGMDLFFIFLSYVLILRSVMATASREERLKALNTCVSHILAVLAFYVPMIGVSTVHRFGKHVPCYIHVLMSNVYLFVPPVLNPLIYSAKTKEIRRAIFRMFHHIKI
In short: (§1)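 Whether a receptor–molecule pair is responsive (active) rests on the original authors' judgment that its measured signal was statistically different from baseline. Pairs without that judgment are non-responsive (inactive). Sources used varied assay methods, commonly transient luciferase assays in mammalian cell lines.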

OR51J1 (Homo sapiens) = target: T2, OR51J1 (Homo sapiens) (UniProt Q9H342)
T2 sequence (whole entry): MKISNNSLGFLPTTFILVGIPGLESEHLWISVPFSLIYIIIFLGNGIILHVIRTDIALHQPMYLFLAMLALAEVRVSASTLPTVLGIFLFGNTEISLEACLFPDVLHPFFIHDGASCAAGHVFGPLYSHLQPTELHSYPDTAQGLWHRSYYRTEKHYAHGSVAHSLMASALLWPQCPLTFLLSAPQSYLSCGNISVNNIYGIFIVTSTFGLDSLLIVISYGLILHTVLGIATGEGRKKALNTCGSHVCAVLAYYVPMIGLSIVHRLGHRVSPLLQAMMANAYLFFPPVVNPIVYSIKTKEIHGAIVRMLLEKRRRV
In short: as §1

OR51L1 (Homo sapiens) = target: T3, OR51L1 (Homo sapiens) (UniProt Q8NGJ5)
T3 sequence (whole entry): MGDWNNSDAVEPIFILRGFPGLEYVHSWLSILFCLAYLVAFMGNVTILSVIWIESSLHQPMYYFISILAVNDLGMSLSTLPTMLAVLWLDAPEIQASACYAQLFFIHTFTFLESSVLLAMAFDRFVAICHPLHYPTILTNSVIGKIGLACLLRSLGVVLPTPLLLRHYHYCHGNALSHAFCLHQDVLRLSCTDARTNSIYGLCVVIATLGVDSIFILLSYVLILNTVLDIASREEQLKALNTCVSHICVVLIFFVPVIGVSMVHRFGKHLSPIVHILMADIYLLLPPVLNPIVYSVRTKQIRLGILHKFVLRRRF
In short: as §1

OR51M1 (Homo sapiens) = target: T4, OR51M1 (Homo sapiens) (UniProt Q9H341)
T4 sequence (whole entry): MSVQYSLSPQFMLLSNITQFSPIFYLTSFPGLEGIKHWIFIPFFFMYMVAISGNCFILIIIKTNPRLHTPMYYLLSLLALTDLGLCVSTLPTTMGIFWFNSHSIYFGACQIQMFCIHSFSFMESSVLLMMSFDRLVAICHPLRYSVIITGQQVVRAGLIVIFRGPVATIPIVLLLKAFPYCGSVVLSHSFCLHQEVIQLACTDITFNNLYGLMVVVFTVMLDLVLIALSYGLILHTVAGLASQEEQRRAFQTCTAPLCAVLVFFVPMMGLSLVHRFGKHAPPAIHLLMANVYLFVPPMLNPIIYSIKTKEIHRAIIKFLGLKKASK
In short: as §1

OR51Q1 (Homo sapiens) = target: T5, OR51Q1 (Homo sapiens) (UniProt Q8NH59)
T5 sequence (whole entry): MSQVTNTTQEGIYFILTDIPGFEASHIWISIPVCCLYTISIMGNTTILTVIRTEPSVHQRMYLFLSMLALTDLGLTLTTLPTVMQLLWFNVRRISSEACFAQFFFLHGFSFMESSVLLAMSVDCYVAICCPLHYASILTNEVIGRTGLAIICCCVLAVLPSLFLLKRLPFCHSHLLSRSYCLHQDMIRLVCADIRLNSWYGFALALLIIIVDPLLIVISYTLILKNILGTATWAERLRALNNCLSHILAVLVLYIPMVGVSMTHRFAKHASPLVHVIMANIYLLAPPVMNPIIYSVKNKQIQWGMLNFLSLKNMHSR
In short: as §1

OR51S1 (Homo sapiens) = target: T6, OR51S1 (Homo sapiens) (UniProt Q8NGJ8)
T6 sequence (whole entry): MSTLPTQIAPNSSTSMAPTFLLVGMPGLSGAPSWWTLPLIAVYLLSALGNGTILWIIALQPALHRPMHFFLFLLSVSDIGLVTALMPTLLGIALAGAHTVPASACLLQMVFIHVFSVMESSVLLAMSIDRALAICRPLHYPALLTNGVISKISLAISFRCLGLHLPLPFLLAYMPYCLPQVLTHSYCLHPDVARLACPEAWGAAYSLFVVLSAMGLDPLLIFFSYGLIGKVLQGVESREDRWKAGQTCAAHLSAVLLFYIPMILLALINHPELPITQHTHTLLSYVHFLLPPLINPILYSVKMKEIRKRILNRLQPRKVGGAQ
In short: as §1

OR51T1 (Homo sapiens) = target: T7, OR51T1 (Homo sapiens) (UniProt Q8NGJ9)
T7 sequence (whole entry): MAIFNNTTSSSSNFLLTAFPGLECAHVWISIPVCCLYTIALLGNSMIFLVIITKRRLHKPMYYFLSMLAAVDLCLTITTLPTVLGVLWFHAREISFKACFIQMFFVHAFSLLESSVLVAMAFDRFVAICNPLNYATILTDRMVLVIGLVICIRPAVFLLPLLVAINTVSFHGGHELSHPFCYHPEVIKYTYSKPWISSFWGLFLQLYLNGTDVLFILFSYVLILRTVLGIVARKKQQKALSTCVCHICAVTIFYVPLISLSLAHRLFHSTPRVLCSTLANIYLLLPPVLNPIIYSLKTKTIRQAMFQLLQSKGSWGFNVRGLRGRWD
In short: as §1

OR51V1 (Homo sapiens) = target: T8, OR51V1 (Homo sapiens) (UniProt Q9H2C8)
T8 sequence (whole entry): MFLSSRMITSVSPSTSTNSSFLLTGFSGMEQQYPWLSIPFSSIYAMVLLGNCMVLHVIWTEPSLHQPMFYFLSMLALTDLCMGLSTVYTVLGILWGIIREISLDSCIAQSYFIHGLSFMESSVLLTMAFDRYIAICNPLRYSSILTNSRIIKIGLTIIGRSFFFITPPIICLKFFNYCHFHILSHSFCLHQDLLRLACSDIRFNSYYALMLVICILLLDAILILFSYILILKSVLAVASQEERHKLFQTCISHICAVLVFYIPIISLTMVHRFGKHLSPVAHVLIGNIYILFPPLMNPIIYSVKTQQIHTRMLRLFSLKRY
In short: as §1

OR52A1 (Homo sapiens) = target: T9, OR52A1 (Homo sapiens) (UniProt Q9UKL2)
T9 sequence (whole entry): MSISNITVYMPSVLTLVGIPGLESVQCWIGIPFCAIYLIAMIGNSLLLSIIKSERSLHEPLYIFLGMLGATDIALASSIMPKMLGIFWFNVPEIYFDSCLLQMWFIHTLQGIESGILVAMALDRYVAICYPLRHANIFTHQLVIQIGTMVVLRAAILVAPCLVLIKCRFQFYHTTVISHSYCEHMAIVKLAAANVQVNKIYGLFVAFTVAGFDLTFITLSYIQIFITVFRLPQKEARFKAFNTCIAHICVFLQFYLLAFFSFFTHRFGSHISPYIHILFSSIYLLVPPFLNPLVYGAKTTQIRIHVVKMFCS
In short: as §1

OR52A4P (Homo sapiens) = target: T10, OR52A4P (Homo sapiens) (UniProt A6NMU1)
T10 sequence (whole entry): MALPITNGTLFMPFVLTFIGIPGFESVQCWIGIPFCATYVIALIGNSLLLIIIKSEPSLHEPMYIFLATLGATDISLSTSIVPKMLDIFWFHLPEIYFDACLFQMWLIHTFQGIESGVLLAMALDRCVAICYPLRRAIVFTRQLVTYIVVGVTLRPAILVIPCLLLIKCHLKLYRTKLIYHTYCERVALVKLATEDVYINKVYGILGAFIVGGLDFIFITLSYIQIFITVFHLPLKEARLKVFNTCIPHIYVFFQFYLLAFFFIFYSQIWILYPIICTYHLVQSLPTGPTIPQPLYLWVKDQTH
In short: as §1
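Further: active if original authors judged signal statistically different from baseline.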

| SMILES | odorant receptor agonist call (OR51I2 (Homo sapiens)) | odorant receptor agonist call (OR51J1 (Homo sapiens)) | odorant receptor agonist call (OR51L1 (Homo sapiens)) | odorant receptor agonist call (OR51M1 (Homo sapiens)) | odorant receptor agonist call (OR51Q1 (Homo sapiens)) | odorant receptor agonist call (OR51S1 (Homo sapiens)) | odorant receptor agonist call (OR51T1 (Homo sapiens)) | odorant receptor agonist call (OR51V1 (Homo sapiens)) | odorant receptor agonist call (OR52A1 (Homo sapiens)) | odorant receptor agonist call (OR52A4P (Homo sapiens)) |
| --- | --- | --- | --- | --- | --- | --- | --- | --- | --- | --- |
| CCCCCC(=O)C(C)C(C)=O (stereo not given) | inactive | inactive | inactive | inactive | inactive | inactive | inactive | inactive | inactive | inactive |
| CCC1OC(C)=C(O)C1=O (stereo not given) | inactive | inactive | inactive | inactive | inactive | inactive | – | inactive | inactive | – |
| CCCCCCOC(C)=O | – | – | inactive | – | – | – | – | – | – | – |
| CC1CCCCCCCCCCCCC(=O)C1 (stereo not given) | inactive | inactive | inactive | inactive | inactive | inactive | inactive | inactive | inactive | inactive |
| CCCCOC(=O)C(C)OC(=O)CCC (stereo not given) | – | – | inactive | – | – | – | – | – | – | – |
| CC1=C(O)C(=O)OC1C (stereo not given) | inactive | inactive | inactive | inactive | inactive | inactive | – | inactive | inactive | – |
| CC(=O)c1c(C)c([N+](=O)[O-])c(C(C)(C)C)c([N+](=O)[O-])c1C | inactive | inactive | inactive | inactive | inactive | inactive | inactive | inactive | inactive | inactive |
| CCCCC(=O)CC | – | – | inactive | – | – | – | – | – | – | – |
| CCCCCCCCCO | – | – | inactive | – | – | – | – | – | – | – |
| CCCC(=O)C(C)=O | – | – | inactive | – | – | – | – | – | – | – |
| CCCCCCCCCS | – | – | inactive | – | – | – | – | – | – | – |
| CCCC(S)CCOC(C)=O (stereo not given) | inactive | inactive | inactive | inactive | inactive | inactive | – | inactive | inactive | – |
| CCCCCCC=CCCC=O | inactive | inactive | inactive | inactive | inactive | inactive | inactive | inactive | inactive | – |
| Cc1cnc(C)c(C)n1 | inactive | inactive | inactive | inactive | inactive | inactive | – | inactive | inactive | – |
| CC(CO)CS (stereo not given) | inactive | inactive | inactive | inactive | inactive | inactive | inactive | inactive | inactive | inactive |
| CCCCCC1CCCC(=O)O1 (stereo not given) | inactive | inactive | inactive | inactive | inactive | inactive | inactive | inactive | inactive | inactive |

| SMILES | odorant receptor agonist call (OR51I2 (Homo sapiens)) | odorant receptor agonist call (OR51J1 (Homo sapiens)) | odorant receptor agonist call (OR51L1 (Homo sapiens)) | odorant receptor agonist call (OR51M1 (Homo sapiens)) | odorant receptor agonist call (OR51Q1 (Homo sapiens)) | odorant receptor agonist call (OR51S1 (Homo sapiens)) | odorant receptor agonist call (OR51T1 (Homo sapiens)) | odorant receptor agonist call (OR51V1 (Homo sapiens)) | odorant receptor agonist call (OR52A1 (Homo sapiens)) | odorant receptor agonist call (OR52A4P (Homo sapiens)) |
| --- | --- | --- | --- | --- | --- | --- | --- | --- | --- | --- |
| CCCCCOC(=O)CCCCC | – | – | inactive | – | – | – | – | – | – | – |
| CC1=NC(C)C(C)S1 (stereo not given) | inactive | inactive | inactive | inactive | inactive | inactive | – | inactive | inactive | – |
| CCCCCC=O | – | – | inactive | – | – | – | – | – | – | – |
| CCCCCCO | – | – | inactive | – | – | – | – | – | – | – |
| CCC(S)C(C)CO (stereo not given) | inactive | inactive | inactive | inactive | inactive | inactive | inactive | inactive | inactive | inactive |
| c1ccccc1 | – | – | inactive | – | – | – | – | – | – | – |
| CC(=O)OCC=C(C)C | – | – | inactive | – | – | – | – | – | – | – |
| CCCCC(S)C(C)CO (stereo not given) | inactive | inactive | inactive | inactive | inactive | inactive | active | inactive | inactive | inactive |
| CC1=C(O)C(=O)C(C)O1 (stereo not given) | inactive | inactive | inactive | inactive | inactive | inactive | – | inactive | inactive | – |
| CCCCC(C)=O | – | – | inactive | – | – | – | – | – | – | – |
| CCC1OC(=O)C(O)=C1C (stereo not given) | inactive | inactive | inactive | inactive | inactive | inactive | – | inactive | inactive | – |
| CCOC(=O)C(C)C | – | – | inactive | – | – | – | – | – | – | – |
| CC(=O)Oc1ccccc1 | – | – | inactive | – | – | – | – | – | – | – |
| CCCCCC(S)C(C)CO (stereo not given) | inactive | inactive | inactive | inactive | inactive | inactive | inactive | inactive | inactive | inactive |
| CCCCCCCCC(=O)O | – | – | – | – | – | – | – | – | inactive | – |
